Measured values as given in ChEMBL document CHEMBL1153389, “Identification of novel antibacterial peptides by chemoinformatics and machine learning” (2009).

test system: Pseudomonas aeruginosa; experiment: Antimicrobial activity against Pseudomonas aeruginosa H1001 expressing luciferase gene assessed as ratio antimicrobial IC50 for drug to Bac2A peptide by luminescence assay; type: functional
Method in brief: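 Peptides are made by SPOT synthesis on cellulose, cleaved, and the spots placed in plate wells. Overnight P. aeruginosa H1001 (fliC::luxCDABE) is diluted 1:500 in 100 mM Tris-HCl pH 7.3 with 20 mM glucose and added to the wells. After 30 min, serial dilutions (8 rows) are made. Luminescence is read at 4 h. IC50 is taken from a sigmoid fit and expressed relative to Bac2A run in the same series.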

Compared with H-KRFWIWFWR-OH, H-KRKIWWWIR-OH is lower in “Ratio IC50” value: 3.04 for the first, 0.28 for the second.

Compared with H-KRKLIRWWW-OH, H-KRRRIWWWK-OH is higher in “Ratio IC50” value: 0.23 for the first, 0.4 for the second.

Compared with H-KRWLTWRFR-OH, H-KRWRWWRWW-OH is lower in “Ratio IC50” value: 0.54 for the first, 0.28 for the second.

First: H-KRWVWYRYW-OH
Second: H-KRWWIRWWR-OH
The “Ratio IC50” value of the first is higher: 0.54 for the first, 0.21 for the second.

First: H-KRWWIWRIR-OH
Second: H-KRWWKWIRW-OH
The “Ratio IC50” value of the first is higher: 0.35 for the first, 0.04 for the second.

Going from H-KRWWKWWRR-OH to H-KRWWRKWWR-OH, the “Ratio IC50” value rises from 0.13 to 0.15.

First: H-KRWWWVWKR-OH
Second: H-KRWWWWRFR-OH
The “Ratio IC50” value of the first is higher: 0.36 for the first, 0.24 for the second.

Going from H-KRWWWWWKR-OH to H-KWRRWKRWW-OH, the “Ratio IC50” value falls from 0.22 to 0.15.

Going from H-KWWKIWWKR-OH to H-KWWLVWKRK-OH, the “Ratio IC50” value rises from 0.2 to 0.23.

Compared with H-KWWRWWRKW-OH, H-LRFILWWKR-OH is higher in “Ratio IC50” value: 0.2 for the first, 0.88 for the second.

First: H-LRWRWWKIK-OH
Second: H-LVFRKYWKR-OH
The “Ratio IC50” value of the first is lower: 0.26 for the first, 0.99 for the second.

Compared with H-MINRVRLRW-OH, H-NKTGYRWRN-OH is higher in “Ratio IC50” value: 2.77 for the first, 8.33 for the second.

First: H-NQKWSGRRR-OH
Second: H-NRRNGQMRR-OH
The “Ratio IC50” value of the first is lower: 7.97 for the first, 8.41 for the second.

Going from H-QRNKGLRHH-OH to H-RGKYIRWRK-OH, the “Ratio IC50” value falls from 8.76 to 3.83.

Compared with H-RGRRQIGKF-OH, H-RGRTSNWKM-OH is lower in “Ratio IC50” value: 8.51 for the first, 7.07 for the second.

Compared with H-RHWKTWWKR-OH, H-RIKRWWWWR-OH is lower in “Ratio IC50” value: 0.95 for the first, 0.31 for the second.

Compared with H-RIKVIWWWR-OH, H-RIWYWYKRW-OH is lower in “Ratio IC50” value: 0.51 for the first, 0.36 for the second.

Going from H-RKIWWWRIR-OH to H-RKRTKVTWI-OH, the “Ratio IC50” value rises from 0.59 to 5.11.

First: H-RKRWLWRWW-OH
Second: H-RKVRWKIRV-OH
The “Ratio IC50” value of the first is lower: 0.25 for the first, 0.32 for the second.

Compared with H-RKWMGRFLM-OH, H-RKWRWRWLK-OH is lower in “Ratio IC50” value: 4.38 for the first, 0.31 for the second.

Compared with H-RKWWRWWRW-OH, H-RLKKVRWWW-OH is higher in “Ratio IC50” value: 0.31 for the first, 0.34 for the second.

First: H-RLVHWIRRV-OH
Second: H-RNKFGGNWR-OH
The “Ratio IC50” value of the first is lower: 2.62 for the first, 25 for the second.

First: H-RQNGVWRVF-OH
Second: H-RRFKKWYWY-OH
The “Ratio IC50” value of the first is higher: 8.26 for the first, 0.26 for the second.

Going from H-RRIRRVRWG-OH to H-RRIWRWWWW-OH, the “Ratio IC50” value falls from 8.22 to 0.68.

Compared with H-RRKWWWRWW-OH, H-RRMGNGGFR-OH is higher in “Ratio IC50” value: 0.27 for the first, 8.71 for the second.

First: H-RRMKKLRRK-OH
Second: H-RRRKTWYWW-OH
The “Ratio IC50” value of the first is higher: 4.22 for the first, 0.32 for the second.

Compared with H-RRRKWWIWG-OH, H-RRRKWWIWW-OH is lower in “Ratio IC50” value: 0.57 for the first, 0.18 for the second.

First: H-RRRWWWIIV-OH
Second: H-RRVQRGKWW-OH
The “Ratio IC50” value of the first is lower: 0.85 for the first, 6.3 for the second.

Going from H-RRWFVKWWY-OH to H-RRWWHLWRK-OH, the “Ratio IC50” value falls from 0.52 to 0.38.

First: H-RRWWMRWWV-OH
Second: H-RSGKKRWRR-OH
The “Ratio IC50” value of the first is lower: 0.33 for the first, 6.5 for the second.

Going from H-RVFVKIRMK-OH to H-RVKTWRVRT-OH, the “Ratio IC50” value rises from 0.72 to 5.66.

Going from H-RVRWWKKRW-OH to H-RVWFKRRWW-OH, the “Ratio IC50” value falls from 0.27 to 0.26.

Compared with H-RVWRNGYSR-OH, H-RWFRWWKRW-OH is lower in “Ratio IC50” value: 10.24 for the first, 0.26 for the second.

First: H-RWIGVIIKY-OH
Second: H-RWILWWWRI-OH
The “Ratio IC50” value of the first is lower: 2.24 for the first, 25 for the second.

Compared with H-RWKIFIRWW-OH, H-RWKMWWRWV-OH is lower in “Ratio IC50” value: 1.82 for the first, 0.24 for the second.

Compared with H-RWLVLRKRW-OH, H-RWMVSKIWY-OH is higher in “Ratio IC50” value: 0.53 for the first, 25 for the second.

Compared with H-RWRGIVHIR-OH, H-RWRIKFKRW-OH is lower in “Ratio IC50” value: 4.93 for the first, 0.26 for the second.

Going from H-RWRIKRWWW-OH to H-RWRRKWWWW-OH, the “Ratio IC50” value rises from 0.12 to 0.39.

Going from H-RWRRWKWWW-OH to H-RWRWKRWWW-OH, the “Ratio IC50” value falls from 0.4 to 0.25.

Compared with H-RWRWWIKII-OH, H-RWRWWKRWY-OH is lower in “Ratio IC50” value: 0.46 for the first, 0.2 for the second.
